Laboratory results taken from ChEMBL document CHEMBL3994650, “New 1,4-dihydro[1,8]naphthyridine derivatives as DNA gyrase inhibitors” (Bioorg Med Chem Lett, 2017).
Converted amounts (≈) assume the structure as drawn. The source made the active and inactive calls. The rule behind the calls is not given here.

Assays:
[1] = test system: Escherichia coli; test: Antibacterial activity against Escherichia coli ATCC 35218 incubated after 24 hrs by resazurin dye based broth microdilution assay; format: functional; conditions: ATCC 35218, 24 h
[2] = test system: Listeria monocytogenes; test: Antibacterial activity against Listeria monocytogenes ATCC 7644 incubated after 24 hrs by resazurin dye based broth microdilution assay; format: functional; conditions: ATCC 7644, 24 h
[3] = test system: Pseudomonas aeruginosa; test: Antibacterial activity against Pseudomonas aeruginosa ATCC 27853 incubated after 24 hrs by resazurin dye based broth microdilution assay; format: functional; conditions: ATCC 27853, 24 h
[4] = test system: Escherichia coli; test: Antibacterial activity against Escherichia coli ATCC 25922 incubated after 24 hrs by resazurin dye based broth microdilution assay; format: functional; conditions: ATCC 25922, 24 h
[5] = test system: Staphylococcus aureus; test: Antibacterial activity against Staphylococcus aureus ATCC 25923 incubated after 24 hrs by resazurin dye based broth microdilution assay; format: functional; conditions: ATCC 25923, 24 h
[6] = test system: Enterococcus faecalis; test: Antibacterial activity against Enterococcus faecalis ATCC 51299 incubated after 24 hrs by resazurin dye based broth microdilution assay; format: functional; conditions: ATCC 51299, 24 h
[7] = test system: Klebsiella pneumoniae; test: Antibacterial activity against Klebsiella pneumoniae ATCC 700603 incubated after 24 hrs by resazurin dye based broth microdilution assay; format: functional; conditions: Klebsiella pneumoniae, 700603, 24 h
[8] = test system: Enterococcus faecalis; test: Antibacterial activity against Enterococcus faecalis ATCC 29212 incubated after 24 hrs by resazurin dye based broth microdilution assay; format: functional; conditions: ATCC 29212, 24 h
[9] = test system: Staphylococcus aureus; test: Antibacterial activity against Staphylococcus aureus ATCC 25923 assessed as decrease in ATP level at […] ug/ml after 24 hrs by BacTiter-Glo reagent based bioluminescence assay; format: functional
[10] = Selectivity index, ratio of IC50 for mouse NIH/3T3 cells to MIC90 for Klebsiella pneumoniae ATCC 700603; format: toxicity; conditions: read-out: Selectivity Index
[11] = Selectivity index, ratio of IC50 for mouse NIH/3T3 cells to MIC90 for Listeria monocytogenes ATCC 7644; format: toxicity; conditions: read-out: Selectivity Index
[12] = test system: NIH3T3; test: Cytotoxicity against mouse NIH/3T3 cells assessed as reduction in cell proliferation after 24 hrs by MTT assay; format: cell-based; conditions: NIH3T3, 24 h
[13] = Selectivity index, ratio of IC50 for mouse NIH/3T3 cells to MIC90 for Pseudomonas aeruginosa ATCC 27853; format: toxicity; conditions: read-out: Selectivity Index
[14] = test system: Escherichia coli ATCC 25922; test: Inhibition of Escherichia coli DNA gyrase assessed as inhibition of enzyme-mediated supercoiling of relaxed pHOT1 DNA substrate after 30 mins by gel electrophoresis method
Summary of the method: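 E. coli DNA gyrase (1 U) was incubated with relaxed pHOT1 DNA substrate (0.25 µg) for 30 min at 37 °C. Compounds were tested at 15.6, 7.8, 3.9 and 1.95 µg/L. Controls were supercoiled DNA, relaxed DNA, relaxed DNA plus gyrase, and 1% DMSO. Supercoiling was read by agarose gel electrophoresis.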

[15] = test system: Escherichia coli ATCC 25922; test: Inhibition of Escherichia coli DNA gyrase assessed as inhibition of enzyme-mediated supercoiling of relaxed pHOT1 DNA substrate at […] to […] ug/ml after 30 mins by gel electrophoresis method

Row | Structure (SMILES) | MIC90 [1] [µg/mL] | MIC90 [2] [µg/mL] | MIC90 [3] [µg/mL] | MIC90 [4] [µg/mL] | MIC90 [5] [µg/mL] | MIC90 [6] [µg/mL] | MIC90 [7] [µg/mL] | MIC90 [8] [µg/mL] | Activity [9] | selectivity ratio [10] | selectivity ratio [11] | IC50 [12] [µg/mL] | selectivity ratio [13] | inhibition [14] | inhibition [15]
1 | CCOC(=O)c1cn(-c2ccc(F)cc2F)c2nc(N3CCN(CCCN(C)C)CC3)c(F)cc2c1=O | 125 (≈ 242 µM) | 125 (≈ 242 µM) | 125 (≈ 242 µM) | 125 (≈ 242 µM) | 62.5 (≈ 121 µM) | 62.5 (≈ 121 µM) | 250 (≈ 483 µM) | 125 (≈ 242 µM) | – | – | – | – | – | – | –
2 | CCOC(=O)c1cn(-c2ccc(F)cc2F)c2nc(Sc3nc4cc(Cl)ccc4[nH]3)c(F)cc2c1=O | 125 (≈ 235 µM) | 62.5 (≈ 118 µM) | 125 (≈ 235 µM) | 62.5 (≈ 118 µM) | 62.5 (≈ 118 µM) | 125 (≈ 235 µM) | 125 (≈ 235 µM) | 125 (≈ 235 µM) | – | – | – | – | – | – | –
3 | O=C(O)c1cn(-c2ccc(F)cc2F)c2nc(Sc3nc4cc([N+](=O)[O-])ccc4[nH]3)c(F)cc2c1=O | 3.9 (≈ 7.6 µM) | 15.6 (≈ 30.4 µM) | 15.6 (≈ 30.4 µM) | 3.9 (≈ 7.6 µM) | 1.95 (≈ 3.8 µM) | 15.6 (≈ 30.4 µM) | 15.6 (≈ 30.4 µM) | 7.8 (≈ 15.2 µM) | Active | 8 | 8 | 122 (≈ 237 µM) | 8 | Dose-dependent effect | –
4 | O=C(O)c1cn(-c2ccc(F)cc2F)c2nc(Sc3nc4cc(Cl)ccc4[nH]3)c(F)cc2c1=O | 15.6 (≈ 31 µM) | 15.6 (≈ 31 µM) | 31.2 (≈ 62.1 µM) | 15.6 (≈ 31 µM) | 7.8 (≈ 15.5 µM) | 31.2 (≈ 62.1 µM) | 31.2 (≈ 62.1 µM) | 31.2 (≈ 62.1 µM) | – | – | – | – | – | – | –
5 | CCOC(=O)c1cn(-c2ccc(F)cc2F)c2nc(Sc3nc4cc(C)ccc4[nH]3)c(F)cc2c1=O | 250 (≈ 490 µM) | 125 (≈ 245 µM) | 62.5 (≈ 122 µM) | 125 (≈ 245 µM) | 62.5 (≈ 122 µM) | 250 (≈ 490 µM) | 125 (≈ 245 µM) | 125 (≈ 245 µM) | – | – | – | – | – | – | –
6 | O=C(O)c1cn(-c2ccc(F)cc2F)c2nc(Sc3nc4ccccc4[nH]3)c(F)cc2c1=O | 15.6 (≈ 33.3 µM) | 31.2 (≈ 66.7 µM) | 31.2 (≈ 66.7 µM) | 15.6 (≈ 33.3 µM) | 7.8 (≈ 16.7 µM) | 31.2 (≈ 66.7 µM) | 31.2 (≈ 66.7 µM) | 15.6 (≈ 33.3 µM) | – | – | – | – | – | – | –
7 | COc1c(N2C[C@@H]3CCCN[C@@H]3C2)c(F)cc2c(=O)c(C(=O)O)cn(C3CC3)c12 [MOXIFLOXACIN] | ≤ 1.95 | 3.9 (≈ 9.72 µM) | 3.9 (≈ 9.72 µM) | ≤ 1.95 | ≤ 1.95 | ≤ 1.95 | 3.9 (≈ 9.72 µM) | ≤ 1.95 | – | – | – | 380 (≈ 946 µM) | – | – | Active
8 | CCOC(=O)c1cn(-c2ccc(F)cc2F)c2nc(Sc3nc4ccccc4[nH]3)c(F)cc2c1=O | 125 (≈ 252 µM) | 125 (≈ 252 µM) | 125 (≈ 252 µM) | 62.5 (≈ 126 µM) | 125 (≈ 252 µM) | 62.5 (≈ 126 µM) | 125 (≈ 252 µM) | 125 (≈ 252 µM) | – | – | – | – | – | – | –
9 | CCOC(=O)c1cn(-c2ccc(F)cc2F)c2nc(Sc3nc4ccccc4s3)c(F)cc2c1=O | 125 (≈ 243 µM) | 125 (≈ 243 µM) | 125 (≈ 243 µM) | 125 (≈ 243 µM) | 62.5 (≈ 122 µM) | 125 (≈ 243 µM) | 125 (≈ 243 µM) | 125 (≈ 243 µM) | – | – | – | – | – | – | –
10 | N[C@@H]1[C@H]2CN(c3nc4c(cc3F)c(=O)c(C(=O)O)cn4-c3ccc(F)cc3F)C[C@@H]12 [TROVAFLOXACIN] | ≤ 1.95 | ≤ 1.95 | ≤ 1.95 | ≤ 1.95 | ≤ 1.95 | ≤ 1.95 | ≤ 1.95 | ≤ 1.95 | Active | – | – | 244 (≈ 587 µM) | – | – | Active
11 | CCOC(=O)c1cn(-c2ccc(F)cc2F)c2nc(Sc3nc4cc([N+](=O)[O-])ccc4[nH]3)c(F)cc2c1=O | 125 (≈ 231 µM) | 125 (≈ 231 µM) | 125 (≈ 231 µM) | 250 (≈ 462 µM) | 125 (≈ 231 µM) | 250 (≈ 462 µM) | 125 (≈ 231 µM) | 250 (≈ 462 µM) | – | – | – | – | – | – | –
12 | Cc1ccc2[nH]c(Sc3nc4c(cc3F)c(=O)c(C(=O)O)cn4-c3ccc(F)cc3F)nc2c1 | 3.9 (≈ 8.08 µM) | 31.2 (≈ 64.8 µM) | 15.6 (≈ 32.3 µM) | 7.8 (≈ 16.2 µM) | 3.9 (≈ 8.08 µM) | 31.2 (≈ 64.8 µM) | 31.2 (≈ 64.8 µM) | 31.2 (≈ 64.8 µM) | – | – | – | – | – | – | –
13 | O=C(O)c1cn(-c2ccc(F)cc2F)c2nc(Sc3nc4ccccc4s3)c(F)cc2c1=O | 31.2 (≈ 64.4 µM) | 31.2 (≈ 64.4 µM) | 31.2 (≈ 64.4 µM) | 31.2 (≈ 64.4 µM) | 15.6 (≈ 32.1 µM) | 62.5 (≈ 129 µM) | 31.2 (≈ 64.4 µM) | 31.2 (≈ 64.4 µM) | – | – | – | – | – | – | –
14 | O=C(O)c1cn(C2CC2)c2cc(N3CCNCC3)c(F)cc2c1=O [CIPROFLOXACIN] | ≤ 1.95 | 3.9 (≈ 11.8 µM) | ≤ 1.95 | ≤ 1.95 | ≤ 1.95 | ≤ 1.95 | ≤ 1.95 | ≤ 1.95 | Active | – | – | 306 (≈ 923 µM) | – | – | –
